Only some compounds are listed: those with a hit (about 4.9% of all), similar ones and a draw of the others.
STAT3 act = IL-6 driven STAT3 reporter potentiators, primary screen, U3A cells, luciferase, luminescence, MLSCN library; IL-6 STAT3-luciferase reporter; 100% = signal with IL-6 EC80 alone; activation (% of control), % at 5.6 µM; actives 0.91% (n = 190,000); AID 871, 2007;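 active means activation above the screen-wide mean of compound activation plus 3 SD, cut at about 130% in these data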
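Material: STAT3-luciferase reporter U3A cells. Controls: IL-6-treated wells, 100% activation. Read-out: % activation versus median of IL-6-stimulated wells. Probe or stimulus: IL-6 stimulus at 33 ng/mL final. Timing: compound 1 h, then IL-6 6 h at 37 °C. Signal: reporter luminescence signal.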
STAT1 blocker = STAT1 signaling inhibitors, primary screen, cell-based, HTS, luciferase reporter | actives 0.35% (n = 200,000) | NIH 3T3 STAT1-luciferase reporter, IFN-gamma, luminescence | inhibition, % at 5.5 µM;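 active means inhibition above a set limit, the mean inhibition across all tested compounds plus 3 SD, cut at about 34% in these data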
NF-kB expr up = activators of NF-kB expression in neurons, primary screen, cell-based, HTS; human neuronal cells, NF-kB reporter expression; stronger effect = higher value; fold change at 12.5 µM; actives 1.6% (n = 190,000); in the data active means fold change above about 3.3
APP 5'UTR act = activators of APP 5'UTR luciferase reporter, primary screen, SH-SY5Y cells; SH-SY5Y APP 5'UTR luciferase reporter, luminescence; zero percent = DMSO vehicle wells; activation, % at 2 µM; actives 1% (n = 190,000);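 active means activation above a set limit, based on mean plus 3 SD of controls, cut at about 140% in these data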
STAT3 inh-1 = IL-6 driven STAT3 reporter inhibitors, primary screen, U3A cells, luciferase, luminescence, MLSCN library. actives 0.89% (n = 190,000). IL-6 STAT3-luciferase reporter; host cell line lacks STAT1. inhibition, % at 5.5 µM;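 active means inhibition above the mean inhibition across all screened compounds plus 3 SD, cut at about 44% in these data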
STAT1 act = STAT1 signaling activators, primary screen, cell-based, HTS, luciferase reporter; AID 932, 2007; actives 2.6% (n = 200,000); NIH 3T3 STAT1-luciferase reporter, IFN-gamma, luminescence; 100% = IFN-gamma alone, no compound; activation (% of control), % at 5.5 µM;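 active means activation above the screen-wide mean activation plus 3 SD, cut at about 130% in these data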
STAT3 inh-2 = STAT3 reporter inhibitors, retest of hits, confirmation, U3A cells, luciferase, luminescence; inhibition, % at 5.7 µM; AID 1265, 2008; IL-6 STAT3 luciferase reporter; cell line lacks STAT1; shares compounds with STAT3 inh-1; actives 45% (n = 1,200);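 active means inhibition above the hit cutoff computed for the primary STAT3 screen, cut at about 44% in these data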
NFkB inh STAT3ct = NF-kB reporter inhibitors in human cells, confirmation, counter-screen for STAT3 inhibitor project, cell-based, HEK293T, luciferase, TNF-alpha stimulus | shares compounds with STAT3 inh-1 | TNF-alpha induced | inhibition, % at 5.7 µM | actives 36% (n = 1,200) | AID 1308, 2008;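 active means inhibition above the mean of solvent-only control wells plus 3 SD, cutoff set per campaign, cut at about 13% in these data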
STAT1 inh STAT3c = STAT1 reporter inhibitors, IFN-gamma induced, confirmation, counter-screen for STAT3 inhibitor project, cell-based, NIH 3T3, luciferase luminescence; actives 27% (n = 1,200); NIH 3T3 STAT1-luciferase reporter; shares compounds with STAT3 inh-1; inhibition, % at 5.7 µM; AID 1317, 2008;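 active means inhibition above the mean plus 3 SD of solvent-only control wells, limit set per screening run, cut at about 16% in these data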
Large screens that a line does not name were inactive (follow-up assays come after a bar, where shown).

O=C(Nc1ccc(N2CCCCC2)cc1)c1ccccc1	NF-kB expr up 5.7, APP 5'UTR act 164, STAT3 inh-1 66 | STAT3 inh-2 inactive | NFkB inh STAT3ct inactive | STAT1 inh STAT3c inactive
CC(=O)c1cccc(NC(=S)NC(=O)c2ccc(Br)cc2)c1	none
Cn1c(=O)n(C)c2cc([N+](=O)[O-])c(N3CCN(C(=O)c4ccccc4Cl)CC3)cc21	STAT3 inh-1 63.0 | STAT3 inh-2 inactive | NFkB inh STAT3ct inactive | STAT1 inh STAT3c inactive
O=C(Nc1ncc(Cc2cccc([N+](=O)[O-])c2)s1)c1ccco1	none
Cc1ccc(N/N=C(\C#N)C(N)=S)cc1C	none
CCOC(=O)CN(Cc1sccc1C)C(=O)Nc1ccc(OC)cc1OC	none
O=C(Nc1ccc(N2CCN(C(=O)c3ccccc3)CC2)cc1)c1cc2ccccc2o1	STAT3 inh-1 63 | STAT3 inh-2 59 | NFkB inh STAT3ct 14 | STAT1 inh STAT3c inactive
O=C(CSc1nnc(-c2cccnc2)s1)Nc1ccnc2ccccc12	STAT3 inh-1 72 | STAT3 inh-2 82 | NFkB inh STAT3ct 22 | STAT1 inh STAT3c 18
COCC1CCN(C(=O)c2cc(COc3ccc4ncccc4c3)on2)CC1	STAT3 inh-1 55 | STAT3 inh-2 53 | NFkB inh STAT3ct 22 | STAT1 inh STAT3c 23
Oc1ccc(-c2n[nH]c(=S)n2-c2ccc3c(c2)OCCO3)c(O)c1	STAT3 inh-1 48 | STAT3 inh-2 44 | NFkB inh STAT3ct inactive | STAT1 inh STAT3c inactive
O=C(Cc1cn2ccsc2n1)NCc1ccccc1	none
O=C(Nc1nc2c(F)cc(F)cc2s1)c1ccccn1	NF-kB expr up 4.2, STAT3 inh-1 66 | STAT3 inh-2 inactive | NFkB inh STAT3ct inactive | STAT1 inh STAT3c inactive
CNCc1sccc1C	none
Cc1ccc(NC2=Nc3ccccc3CC2)cc1	NF-kB expr up 3.7, APP 5'UTR act 179, STAT3 inh-1 44 | STAT3 inh-2 inactive | NFkB inh STAT3ct inactive | STAT1 inh STAT3c inactive
COc1ccc2nc3c(cc2c1)c(NC(=O)c1cccs1)nn3CC(C)C	STAT3 inh-1 59 | STAT3 inh-2 54 | NFkB inh STAT3ct inactive | STAT1 inh STAT3c inactive
Cc1ccc(OCc2nc(-c3cccs3)no2)c([N+](=O)[O-])c1	NF-kB expr up 11.2, APP 5'UTR act 197.9, STAT3 inh-1 49.7 | STAT3 inh-2 inactive | NFkB inh STAT3ct inactive | STAT1 inh STAT3c inactive
CCCOc1ccc(C(=O)Nc2ccc(N(C)C)cc2)cc1	STAT3 inh-1 47 | STAT3 inh-2 inactive | NFkB inh STAT3ct inactive | STAT1 inh STAT3c inactive
Cc1nc2ccc(NS(=O)(=O)c3ccc4c(c3)OCCO4)cc2s1	STAT3 inh-1 71 | STAT3 inh-2 67 | NFkB inh STAT3ct 26 | STAT1 inh STAT3c 28
O=C(Nc1cccc(O)c1)c1noc2c1CCc1ccccc1-2	NF-kB expr up 6.1, APP 5'UTR act 195, STAT3 inh-1 83 | STAT3 inh-2 60 | NFkB inh STAT3ct inactive | STAT1 inh STAT3c inactive
c1ccc2c(c1)CCN(c1nc(CN3CCOCC3)nc3sc4c(c13)CCCC4)C2	none
O=C(Nc1ccn(Cc2ccccc2F)n1)c1ccc(COc2ccc(Br)cc2)cc1	STAT3 inh-1 47.0 | STAT3 inh-2 52.2 | NFkB inh STAT3ct inactive | STAT1 inh STAT3c inactive
CCOC(=O)C(C(=O)Nc1cccc(C)n1)C1CCCCC1 (configuration not stated)	none
COc1cc(/C=N\Nc2nc3ccccc3[nH]2)cc(OC)c1OC	STAT3 inh-1 74 | STAT3 inh-2 inactive | NFkB inh STAT3ct 19 | STAT1 inh STAT3c inactive
COC(=O)c1c(NC(=O)c2nc3ccccc3s2)sc2c1CCN(C(C)=O)C2	none
COc1ccc(S(=O)(=O)NCC2CCCN(CC(C)(C)C)C2)cc1 (configuration not stated)	none
CS(=O)(=O)N(CC(=O)NCc1ccncc1)C1CCCCC1	none
CC(C)CCN1CCN(C2CCN(c3ccccc3)CC2)CC1CCO (configuration not stated)	none
COc1ccc(C(=O)Nc2nnc(-c3ccco3)s2)cc1	STAT1 blocker 35, NF-kB expr up 4.8, STAT3 inh-1 82 (no result: APP 5'UTR act) | STAT3 inh-2 55 | NFkB inh STAT3ct 19 | STAT1 inh STAT3c inactive
Cc1ccc(C(=O)COC(=O)c2ccc(Br)o2)cc1C	none
O=C(NCCc1c[nH]c2ccccc12)c1cnccn1	none
O=C(Nc1ccc2nsnc2c1)c1cccs1	none
O=C(c1ccc(S(=O)(=O)Nc2ccccc2)cc1)N1CCOCC1	none
O=C(NCCc1ccccc1)c1ccc([N+](=O)[O-])cc1	NF-kB expr up 4.3, APP 5'UTR act 152, STAT3 inh-1 44 | STAT3 inh-2 inactive | NFkB inh STAT3ct inactive | STAT1 inh STAT3c inactive
Nc1nc(Cl)cc(N2CCC(c3cc(-c4ccc(Cl)cc4)n[nH]3)CC2)n1	STAT3 inh-1 53 | STAT3 inh-2 46 | NFkB inh STAT3ct inactive | STAT1 inh STAT3c 21
COc1ccc(Oc2nc(C)cc(C)c2C#N)cc1	none
Cc1ccc(S(=O)(=O)C(C#N)=C2N(C)c3ccccc3N2C)cc1	none
CC(C)(C)Cc1nc(-c2ccccn2)no1	none
O=C(C1CC1)N1CCC(c2nc(-c3ccc(S(=O)(=O)NCC4CCCO4)cc3)no2)CC1 (configuration not stated)	STAT3 inh-1 51 | STAT3 inh-2 56 | NFkB inh STAT3ct 15 | STAT1 inh STAT3c inactive
CCC(O)C1CCN(C(=O)c2cc(COc3ccc4ncccc4c3)on2)CC1 (configuration not stated)	STAT3 inh-1 84 | STAT3 inh-2 84 | NFkB inh STAT3ct 29 | STAT1 inh STAT3c 27
Cc1ccc(CN2CCN(CCC(C)C)C(CCO)C2)s1 (configuration not stated)	none
Cc1c(C(=O)Nc2ccccc2)csc1-c1ccccc1	NF-kB expr up 5.2, APP 5'UTR act 189, STAT3 inh-1 55, STAT1 act 137 | STAT3 inh-2 inactive | NFkB inh STAT3ct inactive | STAT1 inh STAT3c inactive
